For assay [1], the system named is Rattus norvegicus. Nature of the assay: Reversal of reserpine induced depression in rats, after sc injection after dosing for a period of 30 min. Type of assay: functional. Particulars: 0.5 h. The essentials:
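Normal rats given reserpine 5 mg/kg 24 h before testing, then test drug sc. Locomotor activity recorded for 30 min starting immediately after dosing. Locomotor stimulation read as reversal of reserpine-induced depression.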

Assay [2] has as its system Rattus norvegicus. Kind of assay: Inhibition of locomotor activity in rats, after sc injection after dosing for a period of 30 min. Type of assay: functional. Particulars: 0.5 h.
The subject of assay [3] is Rattus norvegicus. Kind of assay: Inhibition of accumulation of DOPA in rat striatum, after intraperitoneal administration. The assay is classed as functional. Particulars: ip. The essentials: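 Rats dosed ip 1 h before sacrifice; GBL (750 mg/kg ip) and NSD 1015 (100 mg/kg ip) given 30 and 25 min before sacrifice. Striatal DOPA measured by HPLC with electrochemical detection. ED50 is the dose giving half-maximal decrease in DOPA formation, from three to five dose levels with four to five rats per group.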

Assay [4] has as its system Rattus norvegicus. Nature of the assay: Reversal of 6-OHDA-induced depression in rats, after sc injection after dosing for a period of 30 min. The assay is classed as functional. Particulars: 0.5 h. The essentials: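 Rats pretreated at least one month earlier with 6-OHDA (200 μg icv) plus pargyline (50 mg/kg ip) and desmethylimipramine (25 mg/kg ip), giving about 90% brain DA depletion checked in representative animals. Test drug given sc; locomotor activity recorded for 30 min starting immediately after dosing.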

Assay [5] concerns Rattus norvegicus. Nature of the assay: Inhibition of locomotor activity in rats after peroral administration of the compound. Particulars: po. Type of assay: functional.
In assay [6] the test system is Rattus norvegicus. Kind of assay: Inhibition of dopamine neuronal firing in the anesthetized rats after ip administration at a dose 2.5 mg/kg. The assay is classed as functional. Particulars: route intraperitoneal. The essentials: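 Zona compacta DA cells of substantia nigra recorded extracellularly in chloral-anesthetized rats, identified by waveform and firing pattern, with recording sites confirmed histologically. Drug given at 2.5 mg/kg ip via an indwelling catheter. Baseline was the mean rate over the 2 min before injection. Effect was the mean over the 1-min period of maximal inhibition.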

In assay [7] the test system is Monkey. Nature of the assay: Effect on Inhibition of Sidman avoidance in squirrel monkeys was determined. The assay is classed as functional. Particulars: in Saimiri. The essentials: (§1)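 Sidman avoidance in mature squirrel monkeys; oral dosing at three doses, four animals per dose; ED50 with SEM derived from the dose-response.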
Assay [8] concerns Monkey. Nature of the assay: Effect on EPS liability in squirrel monkeys sensitized to haloperidol at 2.5 mg/kg; A=Active. Type of assay: functional, organism-based. Also on record: dose 2.5 mg/kg. Particulars: Cercopithecidae.
Assay [9] has as its system Monkey. Nature of the assay: Effect on Inhibition of Sidman avoidance in squirrel monkeys when administered orally. The assay is classed as functional. Particulars: in Saimiri, po. The essentials: as §1

Each structure is given as a SMILES string. The source made the active and inactive calls. The calls are words filed in the database; no cut-off is given here.

Our source for the ED50, inhibition in vivo and EPS values is ChEMBL document CHEMBL1124184, “Dopamine autoreceptor agonists as potential antipsychotics. 1. (Aminoalkoxy)anilines” (J Med Chem, 1988).

Turning to `CN1CCc2cccc3c2[C@H]1Cc1ccc(O)c(O)c1-3` [APOMORPHINE], the ED50 is 0.096 mg/kg in assay [1]; 0.021 mg/kg in [2]; 0.3 mg/kg in [3]; 0.006 mg/kg in [4]; greater than 30 mg/kg in assay [5]. For the same compound, at 2.5 mg/kg the inhibition in vivo in [6] was 100%.

As to `CN(C)c1cccc(OCCCN2CCN(c3ccccc3)CC2)c1`, it took a dose of 9.2 mg/kg to reach the 50% effect level in [5] (ED50). The same compound displayed an inhibition in vivo at 2.5 mg/kg in [6] of 21%.

The compound `CNc1cccc(OCCCN2CCN(c3ccccc3)CC2)c1` yielded an ED50 in assay [5] of 9.4 mg/kg. The same compound gave an inhibition in vivo at 2.5 mg/kg in assay [6] of 7%.

Regarding `CCCN(CCCOc1cccc(N)c1)CCc1ccccc1`, the 50% effective dose (ED50) in assay [5] was greater than 30 mg/kg. Moreover, 2.5 mg/kg produced 8% inhibition in vivo in [6].

Take `C1=C(c2ccccc2)CCN(CCCCc2c[nH]c3ccccc23)C1`: the median effective dose (ED50) in assay [1] is greater than 30 mg/kg; in [2] it was 0.64 mg/kg; in assay [3], 2.2 mg/kg; in assay [4], 0.4 mg/kg; in [5], 4.8 mg/kg. This compound displayed an inhibition in vivo at 2.5 mg/kg in assay [6] of 100%.

`CSc1ccc2c(c1)N(CCC1CCCCN1C)c1ccccc1S2` (stereo not given) [THIORIDAZINE] registered a 50% effective dose (ED50) in assay [7] of 3.9 mg/kg. The EPS result in assay [8] was “Active”.

With `Nc1cccc(OCCCN2CC=C(c3ccccc3)CC2)c1`, the ED50 in assay [1] is greater than 30 mg/kg; in [2], 0.35 mg/kg; in [3], 7 mg/kg; in assay [4], 0.13 mg/kg; in assay [5], 12.1 mg/kg. For the same compound, the inhibition in vivo at 2.5 mg/kg in assay [6] stood at 89%.

As for `Nc1cccc(OCCCN2CCN(c3ccccc3)CC2)c1`, the ED50 in [1] was greater than 30 mg/kg; in [2], 1.8 mg/kg; in assay [3] it was 12 mg/kg; in assay [4], greater than 30 mg/kg; in assay [5] it was 10.3 mg/kg; in [9], 8.5 mg/kg. For the same compound, the inhibition in vivo at 2.5 mg/kg in [6] was 85%.

Regarding `CCCN1CCC[C@H](c2cccc(O)c2)C1`, the ED50 is 8.8 mg/kg in [2], 7.2 mg/kg in assay [3], 0.6 mg/kg in assay [4] and greater than 30 mg/kg in assay [5]. In [6], this compound came in with an inhibition in vivo at 2.5 mg/kg of 100%.

For `Nc1cccc(OCCCN2CCN(c3ccccn3)CC2)c1`, the median effective dose (ED50) in [5] is 9.2 mg/kg. For the same compound, the inhibition in vivo at 2.5 mg/kg in assay [6] was determined as 46%.

As a reminder, the ED50 is the dose at which the effect has come halfway, by size or by number of responders. One may read the inhibition in vivo as the share of the control response that was lost under treatment.
